A short description of series [1]: Mitochondrial toxicity in human 786-O cells measured after 6 hrs by MitoTracker Red chloromethyl-X-rosamine based assay. The class given is cell-based, 786-0.
Series [2] deals with Trypanosoma cruzi. Briefly: Growth inhibition of trypomastigote form of Trypanosoma cruzi Y infected in human U2OS cells at 50 uM measured after 72 hrs by DRAQ5 DNA dye based confocal microscopic analysis relative to control. The class given is organism-based. The following applies: for inhibition at 50 µM: Trypanosoma cruzi, Y, U2OS, read-out: GI; for growth inhibition (GI): trypanosoma cruzi, 50 µM.

Series [3] addresses T1, Pteridine reductase 1 (Leishmania major, UniProt Q01782).
T1 sequence (Q01782 whole entry): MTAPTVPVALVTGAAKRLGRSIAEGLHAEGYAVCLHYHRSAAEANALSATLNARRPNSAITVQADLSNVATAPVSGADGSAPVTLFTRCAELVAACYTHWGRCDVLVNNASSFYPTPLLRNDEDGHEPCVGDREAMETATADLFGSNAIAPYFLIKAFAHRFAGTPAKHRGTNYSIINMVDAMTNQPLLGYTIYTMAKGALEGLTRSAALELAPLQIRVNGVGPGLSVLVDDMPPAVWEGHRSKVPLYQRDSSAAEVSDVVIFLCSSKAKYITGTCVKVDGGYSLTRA
Kind of series: Inhibition of Leishmania major pteridine reductase 1 using di-hydrobiopterine as substrate in presence of NADPH. The following applies: read-out: IC50. The procedure, abridged:
(§1)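 Photometric PTR1 assay with NADPH and dihydrobiopterin substrate. H₄B formation is coupled non-enzymatically to cytochrome c reduction, read as signal increase at 550 nm.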

Series [4] relates to Leishmania infantum. Kind of series: Growth inhibition of luciferase expressing Leishmania infantum axenic amastigotes infected in human THP1 cells at 10 uM measured after 72 hrs by steady-glo luminescence assay relative to control. The series is classed as organism-based. The following applies: for growth inhibition (GI): leishmania infantum, 72 h, 10 µM.
Series [5] can be described thus: Cytotoxicity against human THP1 cells after 72 hrs by MTT assay. The series is classed as cell-based, THP-1. The following applies: read-out: NOAEL. (In general: Tetrazolium dyes change colour on reduction, which living cells bring about.)
The target of series [6] is Cytochrome P450 3A4 (Homo sapiens, UniProt P08684). Briefly: Inhibition of human CYP3A4 expressed in baculovirus infected insect cells using beetle D-luciferin as substrate preincubated for 30 mins followed by NADPH addition and measured after 30 mins by CYP450-Glo assay.
The test system of series [7] is Trypanosoma brucei. Kind of series: Inhibition of N-terminal His-tagged Trypanosoma brucei pteridine reductase 1 at 50 uM using di-hydrobiopterine as substrate measured at 1 min interval for 50 mins in presence of NADPH relative to control. The procedure, abridged: as §1
The target in series [8] is T2, Pteridine reductase 1 (Leishmania major) (UniProt Q01782).
T2 sequence (whole entry): T1 sequence (Q01782 whole entry)
Kind of series: Inhibition of Leishmania major pteridine reductase 1 at 50 uM using di-hydrobiopterine as substrate in presence of NADPH relative to control. The procedure, abridged: as §1

Series [9] has as its target Cytochrome P450 2D6 (Homo sapiens, UniProt P10635). Briefly: Inhibition of human CYP2D6 expressed in baculovirus infected insect cells using beetle D-luciferin as substrate preincubated for 30 mins followed by NADPH addition and measured after 30 mins by CYP450-Glo assay.
Series [10] can be described thus: Inhibition of N-terminal His-tagged Trypanosoma brucei pteridine reductase 1 using di-hydrobiopterine as substrate measured at 1 min interval for 50 mins in presence of NADPH. Put shortly:
as §1

Series [11] deals with Trypanosoma brucei. Briefly: Growth inhibition of Trypanosoma brucei bloodstream forms at 10 uM measured after 72 hrs by resazurin-based fluorescence assay relative to control. The series is classed as organism-based. The following applies: for inhibition at 10 µM: Trypanosoma brucei, read-out: GI. (In general: Resazurin is reduced to fluorescent resorufin, in cell work by metabolically active cells.)

Series [12] concerns the target Cytochrome P450 2C9 (Homo sapiens, UniProt P11712). Briefly: Inhibition of human CYP2C9 expressed in baculovirus infected insect cells using beetle D-luciferin as substrate preincubated for 30 mins followed by NADPH addition and measured after 30 mins by CYP450-Glo assay.
Series [13] in a line: Cytotoxicity against human U2OS cells assessed as reduction in cell number. The class given is cell-based.
The nature of series [14]: Cytotoxicity against human A549 cells after 48 hrs by Celltiter-glo assay. The class given is cell-based. On the technique in general: Cellular ATP, detected with luciferase, serves as a proxy for viable cell number.
The nature of series [15]: Selectivity ratio of IC50 for Leishmania major pteridine reductase 1 to IC50 for N-terminal His-tagged Trypanosoma brucei pteridine reductase 1.
Series [16] concerns the target T3, Cytochrome P450 1A2 (Homo sapiens, UniProt P05177).
T3 sequence (P05177 whole entry): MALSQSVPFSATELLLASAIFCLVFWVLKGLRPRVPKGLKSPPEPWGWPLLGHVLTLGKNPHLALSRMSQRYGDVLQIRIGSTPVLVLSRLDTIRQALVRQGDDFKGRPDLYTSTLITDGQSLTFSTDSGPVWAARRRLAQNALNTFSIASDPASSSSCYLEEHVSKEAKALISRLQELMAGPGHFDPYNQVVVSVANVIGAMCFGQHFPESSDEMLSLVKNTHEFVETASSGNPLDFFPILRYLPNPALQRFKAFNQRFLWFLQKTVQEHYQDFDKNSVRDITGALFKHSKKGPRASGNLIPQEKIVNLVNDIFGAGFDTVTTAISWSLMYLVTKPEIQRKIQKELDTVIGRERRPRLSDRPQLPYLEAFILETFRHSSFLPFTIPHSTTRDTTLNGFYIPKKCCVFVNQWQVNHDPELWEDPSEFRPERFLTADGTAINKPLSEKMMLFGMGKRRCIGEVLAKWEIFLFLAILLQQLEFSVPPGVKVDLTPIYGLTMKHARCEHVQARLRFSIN
Kind of series: Inhibition of human CYP1A2 expressed in baculovirus infected insect cells using beetle D-luciferin as substrate preincubated for 30 mins followed by NADPH addition and measured after 30 mins by CYP450-Glo assay.

Series [17] has as its target Cytochrome P450 2C19 (Homo sapiens, UniProt P33261). Kind of series: Inhibition of human CYP2C19 expressed in baculovirus infected insect cells using beetle D-luciferin as substrate preincubated for 30 mins followed by NADPH addition and measured after 30 mins by CYP450-Glo assay.
Series [18] has as its target Voltage-gated inwardly rectifying potassium channel KCNH2 (Homo sapiens, UniProt Q12809). Kind of series: Displacement of Tracer Red from human ERG by fluorescence polarization assay.

pIC50: −log10 of the molar value.

Here are results for six compounds from ChEMBL document CHEMBL4387708, “Enhancement of Benzothiazoles as Pteridine Reductase-1 Inhibitors for the Treatment of Trypanosomatidic Infections” (J Med Chem, 2019).

Chain of Voltage-gated inwardly rectifying potassium channel KCNH2 (Q12809 whole entry): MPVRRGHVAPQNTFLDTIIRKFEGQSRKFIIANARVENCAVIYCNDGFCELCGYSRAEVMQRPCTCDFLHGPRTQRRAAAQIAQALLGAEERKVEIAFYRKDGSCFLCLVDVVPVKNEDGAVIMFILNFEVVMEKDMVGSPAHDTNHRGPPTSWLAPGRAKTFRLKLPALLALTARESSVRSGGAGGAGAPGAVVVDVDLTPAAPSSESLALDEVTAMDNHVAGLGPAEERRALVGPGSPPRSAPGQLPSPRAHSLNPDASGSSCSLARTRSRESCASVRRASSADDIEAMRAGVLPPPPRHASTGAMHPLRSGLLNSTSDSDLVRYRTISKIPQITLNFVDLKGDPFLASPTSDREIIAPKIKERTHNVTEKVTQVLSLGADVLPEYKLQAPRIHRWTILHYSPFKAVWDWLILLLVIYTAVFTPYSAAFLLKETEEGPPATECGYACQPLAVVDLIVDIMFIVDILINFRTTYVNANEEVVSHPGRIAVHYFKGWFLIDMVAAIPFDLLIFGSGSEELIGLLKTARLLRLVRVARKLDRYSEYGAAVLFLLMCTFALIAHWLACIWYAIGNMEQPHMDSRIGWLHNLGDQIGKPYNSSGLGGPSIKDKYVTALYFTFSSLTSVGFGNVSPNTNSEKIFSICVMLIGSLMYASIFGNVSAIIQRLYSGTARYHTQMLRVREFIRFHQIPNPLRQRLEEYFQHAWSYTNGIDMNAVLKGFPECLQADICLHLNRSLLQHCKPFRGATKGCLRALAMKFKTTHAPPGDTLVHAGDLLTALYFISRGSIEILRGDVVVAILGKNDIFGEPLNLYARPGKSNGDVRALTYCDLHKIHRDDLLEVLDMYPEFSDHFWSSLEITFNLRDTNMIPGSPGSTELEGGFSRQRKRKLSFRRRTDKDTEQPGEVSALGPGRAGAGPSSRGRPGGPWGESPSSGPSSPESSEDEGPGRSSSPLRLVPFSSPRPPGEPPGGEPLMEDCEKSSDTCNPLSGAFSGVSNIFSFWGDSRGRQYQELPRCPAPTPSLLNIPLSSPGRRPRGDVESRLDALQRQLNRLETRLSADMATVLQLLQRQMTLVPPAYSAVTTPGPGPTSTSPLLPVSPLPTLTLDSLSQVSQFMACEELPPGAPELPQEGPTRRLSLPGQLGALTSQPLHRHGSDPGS
Chain of Cytochrome P450 3A4 (P08684 whole entry): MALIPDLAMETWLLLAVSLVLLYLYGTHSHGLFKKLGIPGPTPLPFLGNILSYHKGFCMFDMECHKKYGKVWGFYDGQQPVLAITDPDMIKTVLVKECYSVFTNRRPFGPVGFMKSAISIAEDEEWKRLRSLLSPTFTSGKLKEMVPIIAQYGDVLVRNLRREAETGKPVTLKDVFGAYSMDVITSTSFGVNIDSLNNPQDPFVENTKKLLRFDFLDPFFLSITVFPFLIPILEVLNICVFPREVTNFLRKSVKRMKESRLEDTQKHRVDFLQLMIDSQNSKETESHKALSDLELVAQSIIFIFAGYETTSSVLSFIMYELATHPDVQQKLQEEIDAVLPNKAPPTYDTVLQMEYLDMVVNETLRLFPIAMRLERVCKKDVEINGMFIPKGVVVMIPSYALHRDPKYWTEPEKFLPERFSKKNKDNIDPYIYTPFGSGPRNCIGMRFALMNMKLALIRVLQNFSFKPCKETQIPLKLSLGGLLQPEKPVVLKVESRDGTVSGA
Chain of Cytochrome P450 2D6 (P10635 whole entry): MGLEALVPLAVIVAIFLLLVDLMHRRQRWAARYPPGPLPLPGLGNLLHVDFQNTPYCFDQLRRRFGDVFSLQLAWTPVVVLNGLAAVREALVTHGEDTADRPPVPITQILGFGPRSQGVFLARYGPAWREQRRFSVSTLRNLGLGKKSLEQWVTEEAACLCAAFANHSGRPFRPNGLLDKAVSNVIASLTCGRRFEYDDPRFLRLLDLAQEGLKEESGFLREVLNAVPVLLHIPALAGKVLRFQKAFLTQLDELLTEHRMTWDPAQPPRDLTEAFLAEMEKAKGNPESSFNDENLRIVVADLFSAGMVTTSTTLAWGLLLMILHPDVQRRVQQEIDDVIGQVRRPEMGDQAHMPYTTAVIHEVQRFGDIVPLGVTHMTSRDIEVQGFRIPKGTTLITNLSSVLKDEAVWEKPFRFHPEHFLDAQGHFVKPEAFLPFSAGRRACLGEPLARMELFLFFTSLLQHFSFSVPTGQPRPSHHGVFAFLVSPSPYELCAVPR
Chain of Cytochrome P450 2C9 (P11712 whole entry): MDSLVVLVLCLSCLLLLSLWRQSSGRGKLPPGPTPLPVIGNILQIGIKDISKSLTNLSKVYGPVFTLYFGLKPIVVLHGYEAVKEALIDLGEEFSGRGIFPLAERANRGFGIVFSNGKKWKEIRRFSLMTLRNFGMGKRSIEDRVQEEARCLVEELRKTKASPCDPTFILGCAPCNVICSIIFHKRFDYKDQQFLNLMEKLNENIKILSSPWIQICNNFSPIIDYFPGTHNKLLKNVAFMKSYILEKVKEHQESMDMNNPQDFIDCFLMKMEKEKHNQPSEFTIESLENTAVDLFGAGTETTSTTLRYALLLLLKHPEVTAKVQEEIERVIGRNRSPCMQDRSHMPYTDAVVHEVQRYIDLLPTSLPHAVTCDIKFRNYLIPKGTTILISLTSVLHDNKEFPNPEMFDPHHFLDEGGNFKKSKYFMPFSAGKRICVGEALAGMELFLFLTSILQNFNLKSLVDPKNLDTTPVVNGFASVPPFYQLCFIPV
Chain of Cytochrome P450 2C19 (P33261 whole entry): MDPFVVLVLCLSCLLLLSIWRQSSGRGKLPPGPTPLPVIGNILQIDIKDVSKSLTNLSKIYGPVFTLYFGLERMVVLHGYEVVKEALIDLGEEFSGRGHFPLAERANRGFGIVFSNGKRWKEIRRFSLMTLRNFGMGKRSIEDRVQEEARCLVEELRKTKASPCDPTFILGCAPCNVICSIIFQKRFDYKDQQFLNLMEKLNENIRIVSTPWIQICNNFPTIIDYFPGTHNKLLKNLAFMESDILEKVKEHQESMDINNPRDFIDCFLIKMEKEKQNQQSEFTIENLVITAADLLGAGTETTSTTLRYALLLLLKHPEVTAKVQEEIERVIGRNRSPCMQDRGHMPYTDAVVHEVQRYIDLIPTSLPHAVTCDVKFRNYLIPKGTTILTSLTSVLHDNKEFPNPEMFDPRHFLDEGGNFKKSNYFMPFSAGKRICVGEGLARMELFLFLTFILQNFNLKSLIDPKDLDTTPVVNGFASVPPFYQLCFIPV

Usually IC50 stands for the midpoint of a concentration-inhibition curve. Lower therefore signals greater potency in that assay. For orientation: pIC50 means −log10 of the IC50, conventionally taken in molar units. Broadly, the GI50 is the concentration that inhibits growth by half. As for `COC(=O)c1ccc(COc2ccc3nc(N)sc3c2)cc1`, in series [1], the IC50 at 6 h was more than 25 µM. Besides, the inhibition at 50 µM in series [2] was 8.79%. The pIC50 is 4.18 in [3]; 4.60 to 5.00 in series [6]; less than 4.60 in series [9]; 5.77 in [10]; less than 4.60 in series [12]; less than 4.60 in [16]. Moreover, the pIC50 in series [17] is more than 5.00; in series [18], 4.60 to 5.00. Moreover, in series [4], the “growth inhibition (GI)” value is reported as “Non-Toxic”. The MNTC at 72 h in [5] lay within 10 to 25 µM. Moreover, the inhibition in series [7] and in series [8] was more than 60% each time. Further, the inhibition at 10 µM in series [11] turned out to be 22%. Further, the GI50 in series [13] was more than 25 µM. Also, the GI50 at 48 h in [14] is more than 25 µM. The Ratio IC50 in series [15] fell in the range of 2 to 100.

Consider `COC(=O)C1CCN(C(=O)c2ccc(COc3ccc4nc(N)sc4c3)cc2)CC1`, for which the IC50 at 6 h in series [1] is more than 25 µM. Further, the inhibition at 50 µM in series [2] turned out to be 27%. Also, the pIC50 in series [3] is 4.50; in series [6], less than 4.60; in [9] it was less than 4.60; in [10], 5.48; in [16] it was less than 4.60; in series [18], less than 4.60. For the same compound, in [4], the “growth inhibition (GI)” value is listed as “Non-Toxic”. Moreover, the MNTC at 72 h in series [5] is 10 to 25 µM. Further, the inhibition in series [7] and in series [8] was more than 60% in each case. The inhibition at 10 µM in [11] stood at 52%. Further, the GI50 in [13] was more than 25 µM. In addition, in [14], the GI50 at 48 h is more than 25 µM.

`CCc1nc(N)nc(N)c1-c1ccc(Cl)cc1` [PYRIMETHAMINE]: the pIC50 in series [3] was 4.87; in series [10], 7.05.

Compound `Nc1nc2ccc(OC(F)(F)F)cc2s1` [RILUZOLE] came in with an IC50 at 6 h in series [1] of more than 25 µM. In addition, the “growth inhibition (GI)” value in series [2] is “Non-Toxic”; in series [4], “Non-Toxic”; in series [11] (trypanosoma brucei, 10 µM), “Non-Toxic”. Also, the figures for the pIC50 in series [3] and in series [10] were 4.03 and 4.82, respectively. Besides, in series [5], the MNTC at 72 h is more than 25 µM. Besides, the inhibition in series [7] and in series [8] was more than 60% throughout. For the same compound, the GI50 in series [13] is more than 25 µM. This compound registered a GI50 at 48 h in [14] of 10 to 25 µM.

In the case of `Nc1nc2ccc(C(=O)NCc3ccc(C(=O)NCc4ccccc4)cc3)cc2s1`, the IC50 at 6 h in [1] is more than 25 µM. The “growth inhibition (GI)” value in series [2] and in series [4] was “Non-Toxic” each time. For the same compound, the negative logarithm of the IC50 (pIC50) is 4.72 in series [3], 5.16 in series [10], less than 4.60 in [16] and less than 4.60 in series [18]. Moreover, the MNTC at 72 h in series [5] is 10 to 25 µM. Also, the inhibition in series [7] and in [8] was more than 60% in each case. Also, the inhibition at 10 µM in [11] was 53%. Besides, in [13], the GI50 was more than 25 µM. Moreover, the GI50 at 48 h in series [14] was more than 25 µM.

As for `Nc1nc2c(O)cc(C(=O)NCc3ccccc3)cc2s1`, the IC50 at 6 h in [1] was more than 25 µM. In addition, the inhibition at 50 µM in [2] was determined as 28.8%. The negative logarithm of the IC50 (pIC50) was 5.61 in [3]; more than 5.00 in series [6]; more than 5.00 in [9]; less than 4.60 in series [12]; less than 4.60 in [16]; 4.60 to 5.00 in [17]. This compound showed a pIC50 in [18] of less than 4.60. Besides, the inhibition at 10 µM was determined as 11% in [4] (Leishmania infantum, THP-1, 72 h, read-out: GI) and 15% in series [11]. For the same compound, the MNTC at 72 h in series [5] is more than 25 µM. Further, the inhibition was 47.8% in [7] and more than 60% in series [8]. Moreover, the GI50 in series [13] was more than 25 µM. For the same compound, the GI50 at 48 h in series [14] was more than 25 µM. The Ratio IC50 in [15] lay in the range of 2 to 100.
